From ChEMBL document CHEMBL3627646, “Synthesis and biological activity of amino acid derivatives of avarone and its model compound” (Bioorg Med Chem, 2015)
Values after ≈ are worked out from the molar mass of the structure shown. Active and inactive are the calls of the source. The calls are words filed in the database; no cut-off is given here.

Tests used:
[1] = tested on: Clostridium sporogenes; assay: Antibacterial activity against Clostridium sporogenes ATCC 19404 after 24 hrs by microbroth double dilution method; type: functional; details: ATCC 19404, 24 h
In short: (§1)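 Microbroth double dilution in Mueller Hinton broth; compound stock 10 mg/mL in DMSO serially halved across rows. Wells inoculated with 10 μL culture at 10^6 cells/mL, incubated 37 °C for 24 h. Amikacin row as positive control, DMSO row as negative control. MIC taken as lowest concentration inhibiting bacterial growth.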

[2] = Cytotoxicity against human Fem-X cells assessed as cell survival after 72 hrs by MTT assay; type: functional, cell-based
In short: (§2)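 Cells seeded (HeLa 2000, MDA-MB-453 3000, others 5000 per well), treated 24 h later (K562 after 2 h). Five double-diluted final concentrations, 200–12.5 μM, from 10 mM DMSO stocks, in RPMI-1640 with 10% FBS, pH 7.2, 72 h. MTT 4 h at 37 °C, SDS added, A570 read next day. Survival relative to medium control; IC50 from survival curves; triplicate; cisplatin positive control.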

[3] = tested on: Saccharomyces cerevisiae; assay: Antifungal activity against Saccharomyces cerevisiae ATCC 9763 after 24 hrs by microbroth double dilution method; type: functional; details: ATCC 9763, 24 h
[4] = tested on: HeLa; assay: Cytotoxicity against human HeLa cells assessed as cell survival after 72 hrs by MTT assay; type: functional, cell-based; in short: as §2
[5] = tested on: Aspergillus brasiliensis; assay: Antifungal activity against Aspergillus brasiliensis ATCC 16404 after 24 hrs by microbroth double dilution method; type: functional; details: ATCC 16404, 24 h
[6] = tested on: Kocuria rhizophila; assay: Antibacterial activity against Kocuria rhizophila ATCC 9341 after 24 hrs by microbroth double dilution method; type: functional; details: ATCC 9341, 24 h; in short: as §1
[7] = tested on: K562; assay: Cytotoxicity against human K562 cells assessed as cell survival after 72 hrs by MTT assay; type: functional, cell-based; details: K562, 72 h; in short: as §2
[8] = tested on: Bacillus subtilis; assay: Antibacterial activity against Bacillus subtilis ATCC 6633 after 24 hrs by microbroth double dilution method; type: functional; details: ATCC 6633, 24 h; in short: as §1
[9] = tested on: HeLa; assay: Induction of apoptosis in human HeLa cells assessed as accumulation at sub-G1 phase after 24 hrs using propidium iodide staining by flow cytometric analysis; type: functional, cell-based
[10] = tested on: HeLa; assay: Cell cycle arrest in human HeLa cells assessed as accumulation at G2/M phase at 2 time IC50 after 24 hrs using propidium iodide staining by cytofluorometric analysis; type: functional, cell-based
In short: (§3)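 Trypsinized, fixed in ice-cold 70% ethanol then held at −20 °C at least one week. Treated with RNase 100 µg/mL at 37 °C 30 min, stained with PI 40 µg/mL at least 30 min. Flow cytometry on ≥10,000 cells.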

[11] = tested on: Pseudomonas aeruginosa; assay: Antibacterial activity against Pseudomonas aeruginosa ATCC 9027 after 24 hrs by microbroth double dilution method; type: functional; details: ATCC 9027, 24 h; in short: as §1
[12] = tested on: HeLa; assay: Induction of apoptosis in human HeLa cells assessed as accumulation at sub-G1 phase after 24 hrs in presence of caspase-8 inhibitor Z-IETD-FMK using propidium iodide staining by flow cytometric analysis; type: functional, cell-based
[13] = tested on: Salmonella enterica; assay: Antibacterial activity against Salmonella enterica ATCC 13076 after 24 hrs by microbroth double dilution method; type: functional; details: ATCC 13076, 24 h; in short: as §1
[14] = tested on: Artemia salina; assay: Cytotoxicity in Brine shrimp assessed as nauplii mortality after 24 hrs; type: organism-based; details: in vivo
In short: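 Artemia salina eggs hatched in aerated tap water with dried yeast at 18–20 °C under illumination for 48 h, and freshly hatched nauplii were used. Compounds in DMSO (0.01–1 mg) were added to 950 µL artificial seawater containing 10–20 nauplii, with 5% final DMSO. After 24 h under illumination at room temperature, dead and surviving nauplii were counted and statistically analysed.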

[15] = tested on: HeLa; assay: Induction of apoptosis in human HeLa cells assessed as accumulation at sub-G1 phase after 24 hrs in presence of caspase-9 inhibitor Z-LEHD-FMK using propidium iodide staining by flow cytometric analysis; type: functional, cell-based
[16] = tested on: Escherichia coli; assay: Antibacterial activity against Escherichia coli ATCC 25922 after 24 hrs by microbroth double dilution method; type: functional; details: ATCC 25922, 24 h; in short: as §1
[17] = tested on: Staphylococcus aureus; assay: Antibacterial activity against Staphylococcus aureus ATCC 6538 after 24 hrs by microbroth double dilution method; type: functional; details: ATCC 6538, 24 h; in short: as §1
[18] = tested on: Micrococcus flavus; assay: Antibacterial activity against Micrococcus flavus ATCC 10240 after 24 hrs by microbroth double dilution method; type: functional; details: ATCC 10240, 24 h; in short: as §1
[19] = tested on: HeLa; assay: Cell cycle arrest in human HeLa cells assessed as accumulation at G2/M phase at IC50 after 24 hrs using propidium iodide staining by cytofluorometric analysis; type: functional, cell-based; in short: as §3
[20] = tested on: MDA-MB-453; assay: Cytotoxicity against human MDA-MB-453 cells assessed as cell survival after 72 hrs by MTT assay; type: functional, cell-based; details: MDA-MB-453, 72 h; in short: as §2
[21] = tested on: MRC5; assay: Cytotoxicity against human MRC5 cells assessed as cell survival after 72 hrs by MTT assay; type: cell-based; details: MRC5, 72 h; in short: as §2
[22] = tested on: HeLa; assay: Induction of apoptosis in human HeLa cells assessed as accumulation at sub-G1 phase after 24 hrs in presence of caspase-3 inhibitor Z-DEVD-FMK using propidium iodide staining by flow cytometric analysis; type: functional, cell-based
[23] = tested on: Candida albicans; assay: Antifungal activity against Candida albicans ATCC 10231 after 24 hrs by microbroth double dilution method; type: functional; details: ATCC 10231, 24 h
[24] = tested on: Micrococcus luteus; assay: Antibacterial activity against Micrococcus luteus ATCC 4698 after 24 hrs by microbroth double dilution method; type: functional; details: ATCC 4698, 24 h; in short: as §1
[25] = tested on: Proteus hauseri; assay: Antibacterial activity against Proteus hauseri ATCC 13315 after 24 hrs by microbroth double dilution method; type: functional; details: ATCC 13315, 24 h; in short: as §1
[26] = tested on: A549; assay: Cytotoxicity against human A549 cells assessed as cell survival after 72 hrs by MTT assay; type: functional, cell-based; details: A549, 72 h; in short: as §2
[27] = tested on: MRC5; assay: Cytotoxicity against human MRC5 cells; type: cell-based
[28] = tested on: HeLa; assay: Cell cycle arrest in human HeLa cells assessed as accumulation at sub-G1 phase at IC50 after 24 hrs using propidium iodide staining by cytofluorometric analysis; type: functional, cell-based; in short: as §3
[29] = tested on: HeLa; assay: Cell cycle arrest in human HeLa cells assessed as accumulation at sub-G1 phase at 2 time IC50 after 24 hrs using propidium iodide staining by cytofluorometric analysis; type: functional, cell-based; in short: as §3
[30] = tested on: HeLa; assay: Cell cycle arrest in human HeLa cells assessed as reduction in G1 phase at 2 time IC50 after 24 hrs using propidium iodide staining by cytofluorometric analysis; type: functional, cell-based; in short: as §3
[31] = tested on: HeLa; assay: Cell cycle arrest in human HeLa cells assessed as reduction in G1 phase at IC50 after 24 hrs using propidium iodide staining by cytofluorometric analysis; type: functional, cell-based; in short: as §3

| SMILES | MIC [1] [µM] | IC50 [2] [µM] | MIC [3] [µM] | IC50 [4] [µM] | MIC [5] [µM] | MIC [6] [µM] | IC50 [7] [µM] | MIC [8] [µM] | MIC [11] [µM] | MIC [13] [µM] | LC50 [14] [ppm] | MIC [16] [µM] | MIC [17] [µM] | MIC [18] [µM] | IC50 [20] [µM] | IC50 [21] [µM] | MIC [23] [µM] | MIC [24] [µM] | MIC [25] [µM] | IC50 [26] [µM] | also measured |
| --- | --- | --- | --- | --- | --- | --- | --- | --- | --- | --- | --- | --- | --- | --- | --- | --- | --- | --- | --- | --- | --- |
| CC1=CCC[C@H]2[C@](C)(CC3=CC(=O)C=C(NCCC(=O)O)C3=O)[C@@H](C)CC[C@]12C | 393 (≈ 157 µg/mL) | 20.2 | 12.2 (≈ 4.89 µg/mL) | 8.87 | 782 (≈ 313 µg/mL) | 393 (≈ 157 µg/mL) | 15.5 | 393 (≈ 157 µg/mL) | 783 (≈ 313 µg/mL) | 783 (≈ 313 µg/mL) | 84.3 | 48.8 (≈ 19.5 µg/mL) | 24.5 (≈ 9.8 µg/mL) | 783 (≈ 313 µg/mL) | 3.31 | 80.8 | 195 (≈ 77.9 µg/mL) | 48.8 (≈ 19.5 µg/mL) | 393 (≈ 157 µg/mL) | 26.9 | Activity [9]: Active; Activity [10]: Active; Activity [12]: inactive; Activity [15]: inactive; Activity [19]: Active; Activity [22]: inactive |
| CC1=CCC[C@H]2[C@](C)(CC3=CC(=O)C(N[C@@H](CC(C)C)C(=O)O)=CC3=O)[C@@H](C)CC[C@]12C | – | – | – | – | – | – | – | – | – | – | – | – | – | – | – | – | – | – | – | – | IC50 [27]: > 100 µM |
| CC1=CCC[C@H]2[C@](C)(CC3=CC(=O)C=C(N[C@@H](CC(C)C)C(=O)O)C3=O)[C@@H](C)CC[C@]12C | 44.2 (≈ 19.5 µg/mL) | 10.9 | 176 (≈ 77.9 µg/mL) | 7.72 | 1410 (≈ 624 µg/mL) | 709 (≈ 313 µg/mL) | 11.2 | 88.3 (≈ 39 µg/mL) | 88.3 (≈ 39 µg/mL) | 88.3 (≈ 39 µg/mL) | 117 | 5.55 (≈ 2.45 µg/mL) | 5.55 (≈ 2.45 µg/mL) | 88.3 (≈ 39 µg/mL) | 10.9 | 73.4 | < 5.54 | 11.1 (≈ 4.9 µg/mL) | 44.2 (≈ 19.5 µg/mL) | 19.7 | Activity [28]: Active; Activity [29]: Active; Activity [9]: Active; Activity [30]: Active; Activity [12]: inactive; Activity [31]: Active; Activity [15]: inactive; Activity [22]: inactive |
| CC1=CCC[C@H]2[C@](C)(CC3=CC(=O)C=C(N[C@@H](C)C(=O)O)C3=O)[C@@H](C)CC[C@]12C | 195 (≈ 77.9 µg/mL) | 10.3 | 195 (≈ 77.9 µg/mL) | 11.7 | 1560 (≈ 624 µg/mL) | 1570 (≈ 626 µg/mL) | 15.8 | 195 (≈ 78.1 µg/mL) | 195 (≈ 78.1 µg/mL) | 195 (≈ 78.1 µg/mL) | 129.4 | 49.1 (≈ 19.6 µg/mL) | 49.1 (≈ 19.6 µg/mL) | 195 (≈ 78.1 µg/mL) | 14.7 | 157 | 6.13 (≈ 2.45 µg/mL) | 97.7 (≈ 39.1 µg/mL) | 393 (≈ 157 µg/mL) | 54.3 | – |
